Test [1] relates to 3-phosphoinositide dependent protein kinase-2, PDK2. The test is described as follows: Inhibition of PDK2 in human PC3 cells assessed as Akt Ser-473 dephosphorylation by Western blot analysis. Format: functional, cell-based. Particulars: PC-3. The method, boiled down:
(§1)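 Cells exposed 24 h in 5% FBS medium, final DMSO 0.1%; lysed in 1% SDS/10 mM EDTA/50 mM Tris pH 8.1, equal protein on SDS-PAGE, nitrocellulose, primary antibody 1:1000 at 4°C for 2 h, HRP secondary 1:5000, ECL detection; blots representative of three independent experiments.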

The target of test [2] is T1, 3-phosphoinositide-dependent protein kinase 1 (Homo sapiens) (UniProt O15530).
T1 sequence (whole entry): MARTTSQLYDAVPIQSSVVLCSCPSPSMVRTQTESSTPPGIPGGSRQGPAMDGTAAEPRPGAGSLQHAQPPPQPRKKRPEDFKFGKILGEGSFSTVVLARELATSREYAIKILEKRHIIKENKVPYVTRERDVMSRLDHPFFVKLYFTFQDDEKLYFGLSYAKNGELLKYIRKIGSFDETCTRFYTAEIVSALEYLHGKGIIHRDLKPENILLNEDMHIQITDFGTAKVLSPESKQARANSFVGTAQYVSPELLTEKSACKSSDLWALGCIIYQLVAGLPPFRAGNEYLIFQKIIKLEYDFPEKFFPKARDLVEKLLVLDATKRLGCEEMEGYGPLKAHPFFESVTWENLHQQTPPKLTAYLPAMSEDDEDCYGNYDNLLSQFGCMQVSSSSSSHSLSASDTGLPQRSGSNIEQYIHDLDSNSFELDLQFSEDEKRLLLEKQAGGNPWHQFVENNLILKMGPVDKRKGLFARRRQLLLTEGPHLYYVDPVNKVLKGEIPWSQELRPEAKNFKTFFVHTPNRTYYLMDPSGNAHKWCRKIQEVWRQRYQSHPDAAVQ
The test is described as follows: Inhibition of PDK2 in human PC3 cells assessed as Akt Thr-308 dephosphorylation by Western blot analysis. Format: functional, cell-based. To be noted: PC-3. The method, boiled down: as §1
Background: A western blot detects proteins with antibodies after separation by electrophoresis.

Active and inactive are the calls of the source. No rule for the calls is given here.

Consider `NS(=O)(=O)c1ccc(-n2nc(C(F)(F)F)cc2-c2ccc3c(ccc4ccccc43)c2)cc1`, for which the inhibition result in test [1] and in test [2] was “inactive” each time.

For `O=C(c1ccc(Cl)c([N+](=O)[O-])c1)N1CCN(c2ccc(-n3nc(C(F)(F)F)cc3-c3ccc4c(ccc5ccccc54)c3)cc2)CC1`, the inhibition result in test [1] and in test [2] was “inactive” throughout.

For `COc1cc([N+](=O)[O-])ccc1S(=O)(=O)N1CCN(c2ccc(-n3nc(C(F)(F)F)cc3-c3ccc4c(ccc5ccccc54)c3)cc2)CC1`, the inhibition result in test [1] and in test [2] was “inactive” in each case.

As to `O=[N+]([O-])c1ccc(S(=O)(=O)N2CCN(c3ccc(-n4nc(C(F)(F)F)cc4-c4ccc5c(ccc6ccccc65)c4)cc3)CC2)c([N+](=O)[O-])c1`, the inhibition result in test [1] and in test [2] was “inactive” throughout.

Consider `CC(=O)c1cc(C(=O)N2CCN(c3ccc(-n4nc(C(F)(F)F)cc4-c4ccc5c(ccc6ccccc65)c4)cc3)CC2)ccc1Cl`, for which the inhibition result in test [1] and in test [2] was “inactive” in each case.

Regarding `NCCCC[C@H](N)C(=O)Nc1ccc(-n2nc(C(F)(F)F)cc2-c2ccc(-c3ccc(C(F)(F)F)cc3)cc2)cc1`, the inhibition result in test [1] and in test [2] was “inactive” each time.

With `NCC(=O)Nc1ccc(-n2nc(C(F)(F)F)cc2-c2ccc3ccc4ccccc4c3c2)cc1`, the inhibition entry in test [1] and in test [2] was “inactive” throughout.

(Values after ChEMBL document CHEMBL1828498, “Identification and characterization of a novel integrin-linked kinase inhibitor” (J Med Chem, 2011).)
